Published values gathered from unrelated publications.
Each line is one published result; the experiments were not run side by side.
CHEK2: Serine/threonine-protein kinase Chk2 (CHEK2, Homo sapiens, UniProt O96017)
CHEK2 R145W: Serine/threonine-protein kinase Chk2 (CHEK2, Homo sapiens, UniProt O96017, R145W)

Cc1ccc(C(=O)NCc2ccsc2)cc1C#Cc1cn(C(C)C)c2ncnc(N)c12
activity vs control (CHEK2; enzyme activity; inhibitor; 1 µM): 109%

CS(=O)(=O)N1CCCC(NC(=O)[C@H](CCC2CCCCC2)NC(=O)c2ccc(CNc3ncnc4c3nnn4-c3ccccc3)cc2)C1 (stereo partly drawn)
remaining binding (CHEK2; cell-free assay; competition with immobilised ligand; 0.1 µM): 100%

Cn1c2c(c3ccc(Cl)c(Cl)c31)C(C#N)C1(CCOCC1)NC2=O (stereo not drawn)
ΔTm (CHEK2; thermal stability; DSF; 10 µM): -0.3 °C

C#Cc1cccc(Nc2ncnc3cc(OCCOC)c(OCCOC)cc23)c1
remaining signal (CHEK2; cell-free assay; 0.5 µM): 100%

Cc1cc(NC(=O)c2cccc3cc(-c4cccc5[nH]nc(N)c45)ccc23)ccc1F
activity vs control (CHEK2 R145W; enzyme activity; inhibitor; 0.1 µM): 99%

CC(=O)N1CCC(c2ccc(C(=O)NC3=NCCN3)cc2C(F)(F)F)CC1
remaining binding (CHEK2; cell-free assay; competition with immobilised ligand; 1 µM): 100%

Cn1c2c(c3ccc(Cl)c(Cl)c31)C(C#N)C1(CCNCC1)NC2=O (racemic)
ΔTm (CHEK2; thermal stability; DSF; 10 µM): 0.2 °C

Cc1cnc(NC2CCOCC2)nc1-n1cnc(C(=O)NC(CN)c2cc(F)cc(Cl)c2)c1 (stereo not drawn)
remaining activity (Serine/threonine-protein kinase Chk2 (CHEK2, Homo sapiens, UniProt O96017, I157T); enzyme activity; inhibitor; radiometric; 1 µM): 82%

C[C@H](c1ccc(F)cc1)N(Cc1cccc(C(=O)O)c1)C(=O)c1cnc2ccccc2c1
remaining binding (CHEK2; cell-free assay; competition with immobilised ligand; 1 µM): 91%

O=C1NC(=O)c2c1c1c3ccccc3[nH]c1n1cncc21
remaining signal (CHEK2; cell-free assay; 0.5 µM): 21.2%

CNC(=O)c1cc(Oc2ccc(NC(=O)Nc3ccc(Cl)c(C(F)(F)F)c3)cc2)ccn1
inhibition (CHEK2; enzyme activity; inhibitor; 10 µM): 6%

CCOCCn1cc(C(=O)Nc2ccc(-n3nc(-c4cccnc4)cc3C(F)(F)F)cn2)ccc1=O
remaining binding (CHEK2; cell-free assay; competition with immobilised ligand; 1 µM): 0%

CCN1CCC2(CC1)NC(=O)c1c(c3ccc(Cl)c(Cl)c3n1C)C2C#N (racemic)
ΔTm (CHEK2; thermal stability; DSF; 10 µM): -0.2 °C

O=C(N1CCS(=O)(=O)CC1)N1C[C@H](c2ccc(OC(F)(F)F)cc2)C[C@H](c2nc(C3CC3)no2)C1
remaining binding (CHEK2; cell-free assay; competition with immobilised ligand; 1 µM): 100%

CN(C)C1CCN(CC#Cc2nn(C3CCCC3)c3nc(NCc4ccccc4)ncc23)C1 (stereo not drawn)
inhibition (CHEK2; enzyme activity; inhibitor; FRET; 1 µM): 7%

CN1CCC2(CC1)NC(=O)c1c(c3ccc(Cl)c(Cl)c3n1C)C2C#N (racemic)
ΔTm (CHEK2; thermal stability; DSF; 10 µM): -0.3 °C

COc1cc(/C=C/C(=O)CC(=O)/C=C/c2ccc(O)c(OC)c2)ccc1O
activity vs control (CHEK2; enzyme activity; inhibitor; 1 µM): 68%

Cn1c2c(c3ccc(Cl)c(Cl)c31)C(C#N)C(C)(C)NC2=O (stereo not drawn)
ΔTm (CHEK2; thermal stability; DSF; 10 µM): 0.2 °C

COc1cc(Nc2c(C#N)cnc3cc(OCCCN4CCN(C)CC4)c(OC)cc23)c(Cl)cc1Cl
remaining signal (CHEK2; cell-free assay; 0.5 µM): 21.7%

CC(=O)C1=C(C)N(c2cccc(C(F)(F)F)c2)C(=O)N[C@@H]1c1ccc(C#N)nc1
remaining binding (CHEK2; cell-free assay; competition with immobilised ligand; 1 µM): 85.6%

Cn1c2c(c3ccc(Cl)c(Cl)c31)C(C#N)C1(CCCC1)NC2=O (stereo not drawn)
ΔTm (CHEK2; thermal stability; DSF; 10 µM): 0 °C

Cc1ccc(Nc2nccc(N(C)c3ccc4c(C)n(C)nc4c3)n2)cc1S(N)(=O)=O
inhibition (CHEK2 R145W; enzyme activity; inhibitor; 10 µM): 28%

O=C1Nc2ccc(Cl)cc2C1=Cc1cc(Cl)c(O)c(Cl)c1
remaining signal (CHEK2; cell-free assay; 0.5 µM): 70.2%

CN(C)CC#Cc1ccc(OCCCc2sc(N3CCc4cccc(C(=O)Nc5nc6ccccc6s5)c4C3)nc2C(=O)O)c(F)c1
remaining binding (CHEK2; cell-free assay; competition with immobilised ligand; 1 µM): 100%

Cn1c2c(Cl)c(Cl)ccc2c2cc(N)[nH]c(=O)c21
ΔTm (CHEK2; thermal stability; DSF; 10 µM): 0.1 °C

CC(C)CC(=O)N1CCc2nc(-c3ccc(Br)cc3)nc(N(C)Cc3ccccc3)c2C1
remaining binding (CHEK2; cell-free assay; competition with immobilised ligand; 0.1 µM): 100%

O=C1NC(=O)c2cc(Nc3ccc(F)cc3)c(Nc3ccc(F)cc3)cc21
remaining signal (CHEK2; cell-free assay; 0.5 µM): 94.3%
